The target of assay [1] is human Mcl-1 (residues 172-327), c-myc tagged (human) (UniProt Q07820). Put plainly: fluorescence polarisation. (In general: Fluorescence polarisation rises when a labelled molecule tumbles more slowly, as on binding a larger partner.)
The next assay deals with Mcl-1 (Homo sapiens, UniProt Q07820). The assay is described as follows: Yeast surface display binding, soluble Mcl-1. Conditions: yeast cells displaying the peptide titrated with soluble Mcl-1. The method in brief:
(§1)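 EBY100 yeast displaying the BH3 peptide as Aga2p fusion with C-terminal FLAG tag, incubated with c-myc-tagged pro-survival protein. Expression is read by anti-FLAG/FITC and binding by anti-c-myc/PE. Cells are gated by forward scatter on a FACScan flow cytometer, typically 10,000 events analysed.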

A further assay has as its target Bcl-xL (Homo sapiens, UniProt Q07817). The assay is described as follows: Yeast surface display binding, soluble Bcl-xL. The settings on record: yeast cells displaying the peptide titrated with soluble Bcl-xL. The method in brief:
as §1

Assay [2] deals with human Mcl-1 (residues 172-327) (Homo sapiens, UniProt Q07820). Put plainly: Fluorescence polarization competition binding assay, Mcl-1. The settings on record: FP competition binding assay. The method in brief: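 c-myc-tagged human Mcl-1 (172-327) from E. coli BL21(DE3), TEV-cleaved from MBP, at 50 nM. Serially diluted unlabelled 23-residue peptides are premixed with Mcl-1 first. FITC-Bim-BH3 (10 nM) is then added and mixed overnight at 37 °C, returned to room temperature and anisotropy read. Buffer: phosphate, pH 7.8. Ki from complete competitive binding model fitting five parameters, Bim Kd fixed 1 nM; unlabelled Bim-BH3 reference; ≥2 experiments, SD.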

In assay [3] the target is human Bcl-xL (residues 1-209) (Homo sapiens, UniProt Q07817). Put plainly: Fluorescence polarization competition binding assay, Bcl-xL. The settings on record: FP competition binding assay.
Assay [4] addresses human Bcl-xL (residues 1-209), c-myc tagged (human) (UniProt Q07817). Put plainly: fluorescence polarisation.
Assay [5] concerns the target T1, human Bcl-w (residues 1-164), c-myc tagged (human), Q92843.
T1 chain: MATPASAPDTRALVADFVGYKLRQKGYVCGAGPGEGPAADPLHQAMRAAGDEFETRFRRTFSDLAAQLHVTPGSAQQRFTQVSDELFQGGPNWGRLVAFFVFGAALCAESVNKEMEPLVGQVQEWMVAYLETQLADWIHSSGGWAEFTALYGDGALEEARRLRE
Put plainly: SEC. The settings on record: remark: other sources report otherwise.

Some results are limits rather than exact numbers.

Chain of human Mcl-1 (residues 172-327), c-myc tagged (human) (Q07820 172-327): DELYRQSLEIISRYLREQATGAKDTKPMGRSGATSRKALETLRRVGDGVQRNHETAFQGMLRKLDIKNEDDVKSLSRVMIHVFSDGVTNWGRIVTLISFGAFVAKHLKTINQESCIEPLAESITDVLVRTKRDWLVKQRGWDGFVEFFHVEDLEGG
Chain of Mcl-1 (Q07820 172-327): as above
Chain of human Mcl-1 (residues 172-327) (Q07820 172-327): as above
Chain of Bcl-xL (Q07817 1-209): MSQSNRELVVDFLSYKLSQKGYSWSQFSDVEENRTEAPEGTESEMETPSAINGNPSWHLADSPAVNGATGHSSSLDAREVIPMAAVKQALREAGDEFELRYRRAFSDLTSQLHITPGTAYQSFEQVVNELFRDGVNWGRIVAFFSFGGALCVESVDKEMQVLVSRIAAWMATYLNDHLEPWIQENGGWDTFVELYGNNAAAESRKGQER
Chain of human Bcl-xL (residues 1-209) (Q07817 1-209): as above
Chain of human Bcl-xL (residues 1-209), c-myc tagged (human) (Q07817 1-209): as above

The Ki is a measure of affinity in units of concentration, obtained from inhibition or displacement. A lower Ki goes with higher affinity. As to “unlabeled Bim-BH3 peptide (23-residue synthetic peptide)”, the Ki in assay [1] is 2 nM.

As to “Bim-BH3: peptide derived from the BH3 region of human Bim; N-acetylated, C-amidated 23-mer in solution assays”, in the assay with Mcl-1, the “dissociation constant, yeast-displayed peptide, Mcl-1” value was “low nanomolar range”. In addition, the “dissociation constant, yeast-displayed peptide, Bcl-xL” value with Bcl-xL was “low nanomolar range”.

With `CC[C@H](C)[C@H](NC(=O)[C@H](CCCNC(=N)N)NC(=O)[C@H](CCCNC(=N)N)NC(=O)[C@H](CC(C)C)NC(=O)[C@H](CCC(=O)O)NC(=O)[C@H](CCC(N)=O)NC(=O)[C@H](C)NC(=O)[C@@H](NC(=O)[C@H](Cc1c[nH]c2ccccc12)NC(=O)[C@@H](NC(=O)[C@H](CCC(=O)O)NC(=O)[C@@H]1CCCN1C(=O)[C@H](CCCNC(=N)N)NC(C)=O)[C@@H](C)CC)[C@@H](C)CC)C(=O)NCC(=O)N[C@@H](CC(=O)O)C(=O)N[C@@H](CCC(=O)O)C(=O)N[C@H](C(=O)N[C@@H](CC(N)=O)C(=O)N[C@@H](C)C(=O)N[C@@H](Cc1ccc(O)cc1)C(=O)N[C@@H](Cc1ccc(O)cc1)C(=O)N[C@@H](C)C(=O)N[C@@H](CCCNC(=N)N)C(N)=O)C(C)C` [Phe4aVal mutation in Bim-BH3], the “increase of affinity for Mcl-1 relative to Bim-BH3” value in assay [2] is “more than 10 fold”. Also, the “reduction of affinity for Bcl-xL relative to Bim-BH3” value in assay [3] is about 30 fold.

For the molecule “Bim-BH3 with a Phe4aVal mutation (synthetic peptide)”, the Ki in assay [4] is 30 nM; in assay [1], under 0.1 nM.

B1: human Bcl-w (residues 1-164), c-myc tagged, Q92843 1-164 (domain or fragment)
chain: MATPASAPDTRALVADFVGYKLRQKGYVCGAGPGEGPAADPLHQAMRAAGDEFETRFRRTFSDLAAQLHVTPGSAQQRFTQVSDELFQGGPNWGRLVAFFVFGAALCAESVNKEMEPLVGQVQEWMVAYLETQLADWIHSSGGWAEFTALYGDGALEEARRLRE
On to B1, for which the oligomeric fraction in assay [5] came out at 58%.

Source of the values: publication PMC2896288 (Journal of molecular biology, 2010).
